Measurements gathered from unrelated publications.
Compare with care: the assays were run in different laboratories.
Observed: cell growth or viability

For `COc1cnc(OC)n2nc(NS(=O)(=O)c3c(OCC(F)F)cccc3C(F)(F)F)nc12`, the inhibition was 0% (L02; CCK-8; 1.56 µM, 72 h).
`CC[C@@]1(O)C(=O)OCc2c1cc1n(c2=O)Cc2cc3ccccc3nc2-1` gave an IC50 of 157 nM (PANC-1; SRB; 48 h).
With `CC[C@H](C)[C@@H]([C@@H](CC(=O)N1CCC[C@H]1[C@H](OC)[C@@H](C)C(=O)N[C@H](C)[C@@H](O)c1ccccc1)OC)N(C)C(=O)[C@@H](NC(=O)[C@@H](NC)C(C)C)C(C)C` the IC50 was 25.3 nM (L02; CCK-8).
`O=C1c2ccccc2-c2c3c(cc4ccnc1c24)OCO3` gave an IC50 of 7900 nM (MOLT-3; XTT; 75 h).
`O=C(NCc1ccccc1)c1cn(Cc2ccc(C(F)(F)F)cc2)c2ccc(Oc3ccccc3)cc2c1=O` gave a CC50 of > 50000 nM (HCC1419; 72 h).
The IC50 of `CCOc1ccccc1-n1c(CN2CCNCC2)nc2ccc(F)cc2c1=O` is reported as 40 nM (PANC-1; ATP luminescence; 72 h).
With `N.N.[Cl][Pt][Cl]` the IC50 was 780 nM (REH; ATP luminescence; 72 h).
For `Cc1ncsc1-c1ccc([C@H](C)NC(=O)[C@@H]2C[C@@H](O)CN2C(=O)[C@@H](c2cc(N3CCC(CN4CCC(OC5CC(Oc6cc(N7C8CCC7CN(c7cc(-c9ccccc9O)nnc7N)C8)ccn6)C5)CC4)CC3)no2)C(C)C)cc1` (some centres unmarked), the IC50 was 20.3 nM (NCI-H1944; ATP luminescence; 7 days).
